Data reported in ChEMBL document CHEMBL3526002, “Tissue distribution and identification of radioactivity components at elimination phase after oral administration of [¹⁴C]CS-1036, an α-amylase inhibitor, to rats” (Drug Metab Dispos, 2013).

Tests used:
Conditions in all cases: in vivo; call rule not given here
Thymus [1] = assay: Drug uptake in albino F344/DuCrlCrlj rat thymus at 5 mg/kg, po after 8 hrs by liquid scintillation counting; format: ADME, organism-based; parameters: dose 5 mg/kg, dosed compound name [14C]CS-1036, route oral
Kidney [2] = assay: Drug uptake in albino F344/DuCrlCrlj rat kidney at 5 mg/kg, po after 8 hrs by liquid scintillation counting; format: ADME, organism-based; parameters: dose 5 mg/kg, dosed compound name [14C]CS-1036, route oral
Adrenal gland [3] = assay: Drug uptake in albino F344/DuCrlCrlj rat adrenal gland at 5 mg/kg, po after 8 hrs by liquid scintillation counting; format: ADME, organism-based; parameters: dose 5 mg/kg, dosed compound name [14C]CS-1036, route oral
[4] = Drug uptake in albino F344/DuCrlCrlj rat fat at 5 mg/kg, po after 8 hrs by liquid scintillation counting; format: ADME, organism-based, Adipose tissue; parameters: dose 5 mg/kg, dosed compound name [14C]CS-1036, route oral
Summary of the method: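 Male F344/DuCrlCrlj rats (bought at 7 weeks, acclimatized 5–6 days; 159–167 g; n = 3 per time point) received a single oral dose of [14C]CS-1036 at 5 mg/kg. White adipose tissue was collected after abdominal aortic bleeding at 1, 4, 8, 24, 72, 168 or 336 h. Samples were counted by LSC with external-standard efficiency correction. Results were converted to ng equivalents per g from specific activity and sample weight.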

[5] = Drug uptake in albino F344/DuCrlCrlj rat trachea assessed as ng equivalent of CS-1036 at 5 mg/kg, po after 1 hr by liquid scintillation counting; format: ADME, organism-based; parameters: dose 5 mg/kg, dosed compound name [14C]CS-1036, route oral
Cerebellum [6] = assay: Drug uptake in albino F344/DuCrlCrlj rat cerebellum assessed as ng equivalent of CS-1036 at 5 mg/kg, po after 4 hrs by liquid scintillation counting; format: ADME, organism-based; parameters: dose 5 mg/kg, dosed compound name [14C]CS-1036, route oral
[7] = Drug uptake in albino F344/DuCrlCrlj rat thyroid gland assessed as ng equivalent of CS-1036 at 5 mg/kg, po after 72 hrs by liquid scintillation counting; format: ADME, organism-based; parameters: dose 5 mg/kg, dosed compound name [14C]CS-1036, route oral
Heart = assay: Drug uptake in albino F344/DuCrlCrlj rat heart assessed as ng equivalent of CS-1036 at 5 mg/kg, po after 72 hrs by liquid scintillation counting; format: ADME, organism-based; parameters: dose 5 mg/kg, dosed compound name [14C]CS-1036, route oral
Thymus [8] = assay: Drug uptake in albino F344/DuCrlCrlj rat thymus assessed as ng equivalent of CS-1036 at 5 mg/kg, po after 4 hrs by liquid scintillation counting; format: ADME, organism-based; parameters: dose 5 mg/kg, dosed compound name [14C]CS-1036, route oral
Spleen = assay: Drug uptake in albino F344/DuCrlCrlj rat spleen assessed as ng equivalent of CS-1036 at 5 mg/kg, po after 72 hrs by liquid scintillation counting; format: ADME, organism-based; parameters: dose 5 mg/kg, dosed compound name [14C]CS-1036, route oral
Pancreas [9] = assay: Drug uptake in albino F344/DuCrlCrlj rat pancreas assessed as ng equivalent of CS-1036 at 5 mg/kg, po after 4 hrs by liquid scintillation counting; format: ADME, organism-based; parameters: dose 5 mg/kg, dosed compound name [14C]CS-1036, route oral
[10] = Drug uptake in albino F344/DuCrlCrlj rat bone marrow assessed as ng equivalent of CS-1036 at 5 mg/kg, po after 336 hrs by liquid scintillation counting; format: ADME, organism-based; parameters: dose 5 mg/kg, dosed compound name [14C]CS-1036, route oral
Small intestine [11] = assay: Drug uptake in albino F344/DuCrlCrlj rat small intestine assessed as ng equivalent of CS-1036 at 5 mg/kg, po after 336 hrs by liquid scintillation counting; format: ADME, organism-based; parameters: dose 5 mg/kg, dosed compound name [14C]CS-1036, route oral
Plasma [12] = assay: Drug uptake in albino F344/DuCrlCrlj rat plasma at 10 mg/kg, po after 8 to 72 hrs by liquid scintillation counting; format: ADME, organism-based; parameters: dose 10 mg/kg, dosed compound name [14C]CS-1036, route oral
[13] = Drug uptake in albino F344/DuCrlCrlj rat skeletal muscle at 5 mg/kg, po after 24 hrs by liquid scintillation counting; format: ADME, organism-based, Muscle tissue; parameters: dose 5 mg/kg, dosed compound name [14C]CS-1036, route oral
Aorta = assay: Drug uptake in albino F344/DuCrlCrlj rat aorta at 5 mg/kg, po after 24 hrs by liquid scintillation counting; format: ADME, organism-based; parameters: dose 5 mg/kg, dosed compound name [14C]CS-1036, route oral
[14] = Drug uptake in albino F344/DuCrlCrlj rat thyroid gland assessed as ng equivalent of CS-1036 at 5 mg/kg, po after 168 hrs by liquid scintillation counting; format: ADME, organism-based; parameters: dose 5 mg/kg, dosed compound name [14C]CS-1036, route oral
Thymus [15] = assay: Drug uptake in albino F344/DuCrlCrlj rat thymus assessed as ng equivalent of CS-1036 at 5 mg/kg, po after 168 hrs by liquid scintillation counting; format: ADME, organism-based; parameters: dose 5 mg/kg, dosed compound name [14C]CS-1036, route oral
Kidney [16] = assay: Drug uptake in albino F344/DuCrlCrlj rat kidney assessed as ng equivalent of CS-1036 at 5 mg/kg, po after 168 hrs by liquid scintillation counting; format: ADME, organism-based; parameters: dose 5 mg/kg, dosed compound name [14C]CS-1036, route oral
[17] = Drug uptake in albino F344/DuCrlCrlj rat pituitary gland at 5 mg/kg, po after 72 hrs by liquid scintillation counting; format: ADME, organism-based; parameters: dose 5 mg/kg, dosed compound name [14C]CS-1036, route oral
[18] = Drug uptake in albino F344/DuCrlCrlj rat testis at 5 mg/kg, po after 72 hrs by liquid scintillation counting; format: ADME, organism-based; parameters: dose 5 mg/kg, dosed compound name [14C]CS-1036, route oral
Stomach = assay: Drug uptake in albino F344/DuCrlCrlj rat stomach at 5 mg/kg, po after 72 hrs by liquid scintillation counting; format: ADME, organism-based; parameters: dose 5 mg/kg, dosed compound name [14C]CS-1036, route oral
[19] = Drug uptake in albino F344/DuCrlCrlj rat brown fat assessed as ng equivalent of CS-1036 at 5 mg/kg, po after 4 hrs by liquid scintillation counting; format: ADME, organism-based, Brown adipose tissue; parameters: dose 5 mg/kg, dosed compound name [14C]CS-1036, route oral
Liver = assay: Drug uptake in albino F344/DuCrlCrlj rat liver assessed as ng equivalent of CS-1036 at 5 mg/kg, po after 336 hrs by liquid scintillation counting; format: ADME, organism-based; parameters: dose 5 mg/kg, dosed compound name [14C]CS-1036, route oral
Kidney [20] = assay: Drug uptake in albino F344/DuCrlCrlj rat kidney assessed as ng equivalent of CS-1036 at 5 mg/kg, po after 336 hrs by liquid scintillation counting; format: ADME, organism-based; parameters: dose 5 mg/kg, dosed compound name [14C]CS-1036, route oral
Adrenal gland [21] = assay: Drug uptake in albino F344/DuCrlCrlj rat adrenal gland at 5 mg/kg, po after 1 hr by liquid scintillation counting; format: ADME, organism-based; parameters: dose 5 mg/kg, dosed compound name [14C]CS-1036, route oral
Plasma [22] = assay: Drug uptake in albino F344/DuCrlCrlj rat plasma assessed as ng equivalent of CS-1036 at 5 mg/kg, po after 24 hrs by liquid scintillation counting; format: ADME, organism-based; parameters: dose 5 mg/kg, dosed compound name [14C]CS-1036, route oral
Blood = assay: Drug uptake in albino F344/DuCrlCrlj rat blood assessed as ng equivalent of CS-1036 at 5 mg/kg, po after 24 hrs by liquid scintillation counting; format: ADME, organism-based; parameters: dose 5 mg/kg, dosed compound name [14C]CS-1036, route oral
Summary of the method: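 Male F344/DuCrlCrlj rats (159–167 g; n = 3 per time point) received a single oral dose of [14C]CS-1036 at 5 mg/kg. Blood was taken from the abdominal aorta at 1, 4, 8, 24, 72, 168 and 336 h. Radioactivity was counted by LSC with external-standard efficiency correction. Results were converted to ng equivalent of CS-1036/ml using specific activity and sample volume, and reported as mean + S.D.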

Cerebellum [23] = assay: Drug uptake in albino F344/DuCrlCrlj rat cerebellum at 5 mg/kg, po after 168 hrs by liquid scintillation counting; format: ADME, organism-based; parameters: dose 5 mg/kg, dosed compound name [14C]CS-1036, route oral
[24] = Drug uptake in albino F344/DuCrlCrlj rat eyeball at 5 mg/kg, po after 168 hrs by liquid scintillation counting; format: ADME, organism-based; parameters: dose 5 mg/kg, dosed compound name [14C]CS-1036, route oral
Small intestine [25] = assay: Drug uptake in albino F344/DuCrlCrlj rat small intestine at 5 mg/kg, po after 168 hrs by liquid scintillation counting; format: ADME, organism-based; parameters: dose 5 mg/kg, dosed compound name [14C]CS-1036, route oral
Cerebellum [26] = assay: Drug uptake in albino F344/DuCrlCrlj rat cerebellum at 5 mg/kg, po after 336 hrs by liquid scintillation counting; format: ADME, organism-based; parameters: dose 5 mg/kg, dosed compound name [14C]CS-1036, route oral
Kidney [27] = assay: Drug uptake in albino F344/DuCrlCrlj rat kidney assessed as ng equivalent of CS-1036 at 5 mg/kg, po after 24 hrs by liquid scintillation counting; format: ADME, organism-based; parameters: dose 5 mg/kg, dosed compound name [14C]CS-1036, route oral
Pancreas [28] = assay: Drug uptake in albino F344/DuCrlCrlj rat pancreas assessed as ng equivalent of CS-1036 at 5 mg/kg, po after 24 hrs by liquid scintillation counting; format: ADME, organism-based; parameters: dose 5 mg/kg, dosed compound name [14C]CS-1036, route oral

Radiolabel recovery (Thymus [1]): 43.4 ngequiv/g | Radiolabel recovery (Kidney [2]): 1320 ngequiv/g | Radiolabel recovery (Adrenal gland [3]): 66.1 ngequiv/g | Radiolabel recovery [4]: 14 ngequiv/g | Radiolabel recovery [5]: 7.4 ngequiv/g | Radiolabel recovery (Cerebellum [6]): 0.6 ngequiv/g | Radiolabel recovery [7]: 42.7 ngequiv/g | Radiolabel recovery (Heart): 9.2 ngequiv/g | Radiolabel recovery (Thymus [8]): 2.8 ngequiv/g | Radiolabel recovery (Spleen): 19.5 ngequiv/g | Radiolabel recovery (Pancreas [9]): 52 ngequiv/g | Radiolabel recovery [10]: 11.4 ngequiv/g | Radiolabel recovery (Small intestine [11]): 1.92 ngequiv/g | Drug uptake (Plasma [12]): Active | Radiolabel recovery [13]: 34.4 ngequiv/g | Radiolabel recovery (Aorta): 35.2 ngequiv/g | Radiolabel recovery [14]: 29.9 ngequiv/g | Radiolabel recovery (Thymus [15]): 5.4 ngequiv/g | Radiolabel recovery (Kidney [16]): 5.4 ngequiv/g | Radiolabel recovery [17]: 22.1 ngequiv/g | Radiolabel recovery [18]: 24.9 ngequiv/g | Radiolabel recovery (Stomach): 49 ngequiv/g | Radiolabel recovery [19]: 2.5 ngequiv/g | Radiolabel recovery (Liver): 2.66 ngequiv/g | Radiolabel recovery (Kidney [20]): 4.9 ngequiv/g | Radiolabel recovery (Adrenal gland [21]): 32.2 ngequiv/g | Radiolabel recovery (Plasma [22]): 6.1 ngequiv/ml | Radiolabel recovery (Blood): 4 ngequiv/ml | Radiolabel recovery (Cerebellum [23]): 7.12 ngequiv/g | Radiolabel recovery [24]: 4.54 ngequiv/g | Radiolabel recovery (Small intestine [25]): 13 ngequiv/g | Radiolabel recovery (Cerebellum [26]): 5.41 ngequiv/g | Radiolabel recovery (Kidney [27]): 16 ngequiv/g | Radiolabel recovery (Pancreas [28]): 25 ngequiv/g
SMILES: C[C@H]1O[C@@H](O[C@H]2[C@H](O)[C@@H](O)[C@@H](O[14C@H]3[14C@H](O)[14CH2]N[14C@@H]3[14CH2]O)O[C@@H]2CO)[C@H](O)[C@@H](O)[C@@H]1O
